Series [1] deals with HeLa. The experiment in a line: Induction of autophagy in human HeLa cells expressing EGFP-LC3 assessed as increase in LC3-2 level at 400 nM. In kind it is functional, cell-based.
Series [2] has as its system SK-N-MC. As to the kind of experiment: Cytotoxicity against human SK-N-MC cells expressing EGFP-HDQ74 at 1 uM after 48 hrs. Format: cell-based.
In series [3] the test system is SK-N-SH (Homo sapiens). The experiment in a line: Induction of autophagy in human SK-N-SH cells expressing EGFP-HDQ74 assessed as reduction in EGFP-HDQ74 aggregation at 1 uM after 48 hrs by densitometric analysis.
Series [4] has as its system PC-12. The experiment in a line: Induction of autophagy in rat stable inducible PC12 cells expressing A53T alpha-synuclein assessed as A53T alpha-synuclein clearance at 500 uM after 24 hrs by densitometric analysis. In kind it is functional, cell-based. The procedure, abridged: (§1)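 Inducible PC12 A53T α-synuclein (HA) cells induced with 1 μg/ml doxycycline for 48 h. Doxycycline then removed for 24 h with compound or DMSO. Remaining protein measured by anti-HA immunoblot, densitometry relative to actin.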

Series [5] concerns SK-N-SH. The experiment in a line: Induction of autophagy in human SK-N-SH cells expressing EGFP-HDQ74 assessed as reduction in EGFP-HDQ74 aggregation at 500 uM after 48 hrs by densitometric analysis. In kind it is functional, cell-based.
The species entered for series [6] is Mus musculus. As to the kind of experiment: Induction of autophagy in Atg deficient mouse […] expressing EGFP-HDQ74 at 1 uM after 48 hrs. In kind it is functional.
The subject of series [7] is SK-N-MC. The experiment in a line: Induction of autophagy in Atg positive human SK-N-MC cells expressing EGFP-HDQ74 at 1 uM after 48 hrs. Format: functional, cell-based.
Series [8] relates to SK-N-SH (Homo sapiens). The experiment in a line: Induction of autophagy in human SK-N-SH cells assessed as increase in LC3-2 level at 3 uM after 24 hrs by immunoblotting analysis. (In general: Immunoblotting shows a protein as a band on a membrane.)
Series [9] is filed under the species Danio rerio. As to the kind of experiment: Protection of neurodegeneration in zebrafish Huntington's disease model expressing EGFP-tagged huntingtin exon with EGFP-HDQ71 in rod photoreceptor assessed as loss of rhodopsin expression at 3 uM.
The species entered for series [10] is Danio rerio. The experiment in a line: Protection of neurodegeneration in zebrafish Huntington's disease model expressing EGFP-tagged huntingtin exon with EGFP-HDQ71 in rod photoreceptor assessed as decrease in […] aggregation at 3 uM.
The subject of series [11] is COS-7. As to the kind of experiment: Effect on mTOR-signaling in african green monkey COS7 cells assessed as phospho-S6K at 2.5 uM by immunoblotting analysis. In kind it is cell-based. The following applies: Chlorocebus aethiops. The procedure, abridged:
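COS-7 cells exposed 24 h (0.2 μM rapamycin as positive control for mTOR inhibition); lysates immunoblotted for phospho-S6K, with densitometry of phospho-S6K relative to total S6K.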

Series [12] relates to COS-7. As to the kind of experiment: Induction of autophagy in african green monkey COS7 cells expressing EGFP-Atg5 assessed as increase in Atg5 level at 10 uM after 48 hrs by immunoblotting analysis. In kind it is functional, cell-based. The following applies: Chlorocebus aethiops. Put shortly:
(§2)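 COS-7 cells co-transfected 4 h with EGFP-Atg5 plus EGFP as transfection control (3:1 ratio), then treated. Atg5 level and cleavage assessed by immunoblotting.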

In series [13] the test system is COS-7. The experiment in a line: Induction of autophagy in african green monkey COS7 cells expressing EGFP-Atg5 assessed as increase in Atg5 level at 2.5 uM after 48 hrs by immunoblotting analysis. In kind it is functional, cell-based. The following applies: Chlorocebus aethiops. Put shortly:
as §2

In series [14] the test system is COS-7. The experiment in a line: Induction of autophagy in african green monkey COS7 cells assessed as intracytosolic calcium concentration nu calpain activation assay. Format: functional, cell-based. The following applies: Chlorocebus aethiops.
For series [15], the system named is COS-7. The experiment in a line: Induction of autophagy in african green monkey COS7 cells expressing EGFP-HDQ74 assessed as EGFP-HDQ74 aggregation at 2.5 uM after 48 hrs. Format: functional, cell-based. The following applies: Chlorocebus aethiops. Put shortly: (§3)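 COS-7 cells transfected with EGFP-HDQ74 (1.5 μg/well) for 4 h, then exposed for the last 24 h of a 48 h post-transfection period. ALLM (50 μM) was added 15 min before thapsigargin. Cells fixed in 4% PFA with DAPI mount; ~200 EGFP-positive cells per sample scored blinded for aggregates. Triplicate, at least twice; odds ratios.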

The subject of series [16] is PC-12. As to the kind of experiment: Induction of autophagy in rat stable inducible PC12 cells expressing A53T alpha-synuclein assessed as A53T alpha-synuclein clearance at 2.5 uM after 24 hrs by densitometric analysis. Format: functional, cell-based. Put shortly: (§4)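 Stable inducible PC12 line: A53T α-synuclein (HA-tagged) induced with 1 μg/ml doxycycline for 48 h, then switched off by doxycycline removal for 24 h during treatment. For ALLM (50 μM), 15 min pre-treatment. Anti-HA immunoblot, densitometry relative to actin; DMSO control.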

In series [17] the test system is COS-7. The experiment in a line: Induction of autophagy in african green monkey COS7 cells expressing EGFP-HDQ74 assessed as EGFP-HDQ74 aggregation at 2.5 uM after 48 hrs in presence of 50 uM ALLM. In kind it is functional, cell-based. The following applies: Chlorocebus aethiops. The procedure, abridged:
as §3

Series [18] relates to PC-12. As to the kind of experiment: Induction of autophagy in rat stable inducible PC12 cells expressing A53T alpha-synuclein assessed as A53T alpha-synuclein clearance at 2.5 uM after 24 hrs by densitometric analysis in presence of 50 uM ALLM. Format: functional, cell-based. Put shortly:
as §4

Series [19] has as its system COS-7. The experiment in a line: Induction of autophagy in african green monkey COS7 cells assessed as increase in steady state LC-3 positive vesicles at 2.5 uM after 2 hrs by immunofluorescence analysis. Format: functional, cell-based. The following applies: Chlorocebus aethiops. The procedure, abridged:
(§5)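 COS-7 cells treated 2 h, fixed in 4% paraformaldehyde, then immunostained with anti-LC3 and Alexa-conjugated secondary antibodies. LC3-positive vesicles imaged by confocal microscopy (63x oil lens) at room temperature.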

The subject of series [20] is COS-7. The experiment in a line: Induction of autophagy in african green monkey COS7 cells assessed as increase in LC-3-2 positive vesicles at 2.5 uM after 2 hrs by immunofluorescence analysis. The note with it: Chlorocebus aethiops. Format: functional, cell-based. The procedure, abridged:
as §5

Series [21] has as its system COS-7. As to the kind of experiment: Induction of autophagy in african green monkey COS7 cells assessed as increase in LC-3-2 positive vesicles at 2.5 uM after 2 hrs by immunofluorescence analysis n presence of 400 nM bafilomycin A1. In kind it is functional, cell-based. The following applies: Chlorocebus aethiops.
Series [22] relates to PC-12. The experiment in a line: Induction of autophagy in rat stable inducible PC12 cells assessed as increase in LC3-2 level after 24 hrs by immunoblotting analysis. In kind it is functional, cell-based. Put shortly:
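Endogenous LC3-II in PC12 cells after 24 h exposure; immunoblot densitometry relative to actin.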

Series [23] relates to PC-12. The experiment in a line: Induction of autophagy in rat stable inducible PC12 cells expressing A53T alpha-synuclein and endogenously I1R assessed as increase in A53T alpha-synuclein clearance at 1 uM after 24 hrs by densitometric analysis. Format: functional, cell-based. Put shortly:
as §1

Series [24] concerns PC-12. As to the kind of experiment: Induction of autophagy in rat stable inducible PC12 cells expressing EGFP-HDQ74 and endogenously I1R assessed as decrease in EGFP-HDQ74 aggregation at 1 uM after 24 hrs by densitometric analysis. In kind it is functional, cell-based.
Series [25] deals with SK-N-MC. As to the kind of experiment: Induction of autophagy in human SK-N-MC cells expressing A53T alpha-synuclein and endogenously I1R/alpha2 AR assessed as increase in A53T alpha-synuclein clearance at 1 uM after 24 hrs by densitometric analysis. In kind it is functional, cell-based.
Series [26] has as its system SK-N-MC. The experiment in a line: Induction of autophagy in human SK-N-MC cells expressing EGFP-HDQ74 and endogenously I1R/alpha2 AR assessed as decrease in EGFP-HDQ74 aggregation at 1 uM after 24 hrs by densitometric analysis. In kind it is functional, cell-based.

Our source for the Activity values is ChEMBL document CHEMBL1250446, “Novel targets for Huntington's disease in an mTOR-independent autophagy pathway” (Nat Chem Biol, 2008).

SMILES strings stand for the structures. Activity calls are given as the source filed them. The calls are words filed in the database; no cut-off is given here.

In the case of `CO/C1=C\C(C)=C\[C@@H](C)[C@@H](O)[C@@H](C)C/C(C)=C/C=C/[C@H](OC)[C@@H]([C@@H](C)[C@@H](O)[C@H](C)[C@@]2(O)C[C@@H](O)[C@H](C)[C@@H](C(C)C)O2)OC1=O`, the outcome in series [1] was Active.
Take `CCCCc1oc2ccccc2c1C(=O)c1cc(I)c(OCCN(CC)CC)c(I)c1` [AMIODARONE]: in [2], the Activity result was “Non-toxic”. The result in [3] was Active.
With `CCCC(=O)Nc1ncnc2c1ncn2[C@@H]1O[C@@H]2COP(=O)(O)O[C@H]2[C@H]1OC(=O)CCC`, the outcome in series [4] and in series [5] was inactive.
Consider `CCOC(=O)C1=C(C)NC(C)=C(C(=O)OC)C1c1cccc([N+](=O)[O-])c1` (centres undefined) [NITRENDIPINE], for which, in [2], the Activity result is given as “Non-toxic”. Further, the outcome in series [3] was Active.
On to `Nc1cc(N2CCCCC2)nc(N)[n+]1[O-]` [MINOXIDIL], for which, in [2], the Activity result was “Non-toxic”. Besides, the outcome in series [6] was inactive. Further, the result in series [7], in [8] and in series [3] was Active.
On to `CCCC(CCC)C(=O)O` [VALPROIC ACID], for which the Activity entry in [2] is given as “Non-toxic”. Also, the result in [3] and in series [10] was Active. For the same compound, in series [9], the result was inactive.
Turning to `C/C=C(/C)C(=O)O[C@H]1C(C)=C2[C@H]([C@@H]1OC(=O)CCCCCCC)[C@@](C)(OC(C)=O)C[C@H](OC(=O)CCC)[C@@]1(O)[C@H]2OC(=O)[C@@]1(C)O`, the result in series [11], in series [14], in series [15], in [16] and in [21] was inactive. Further, the result in series [12], in [13], in series [17], in [18], in series [19] and in series [20] was Active.
With `C1COC(NC(C2CC2)C2CC2)=N1`, in series [22], the Activity result is “Dose-dependent effect”. Further, the result in [23], in series [24], in series [25] and in series [26] was Active.
Turning to `COCCOC(=O)C1=C(C)NC(C)=C(C(=O)OC(C)C)C1c1cccc([N+](=O)[O-])c1` (centres undefined) [NIMODIPINE], the Activity entry in series [2] is given as “Non-toxic”. Besides, the result in series [3] was Active.
